Measured values published in ChEMBL document CHEMBL3856188, “Usnic Acid Derivatives with Cytotoxic and Antifungal Activities from the Lichen Usnea longissima” (J Nat Prod, 2016).
≈ marks a conversion by molar mass, not a printed value.

Columns and labels:
Trichophyton rubrum = assay: Antimicrobial activity against Trichophyton rubrum after 4 days by microdilution method; type: functional; details: 96 h
[1] = Cytotoxicity against human HepG2 cells assessed as cell growth inhibition after 48 hrs by MTT assay; type: functional, cell-based; details: HepG2, 48 h
Method in brief: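 HepG2 cells seeded at 3 × 10^3 cells/well in DMEM with 10% FBS and grown 24 h, then exposed to compound for 48 h. MTT (5 mg/mL in PBS) added for 3 h, supernatant removed, formazan dissolved in DMSO with 10 min shaking, and OD read at 490 nm. Methotrexate served as positive control. Values given as IC50.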

In the case of `CCO[C@@]12CC(=O)/C(=C(/C)N)C(=O)[C@]1(C)c1c(O)c(C(C)=O)c(O)c(C)c1O2`, the MIC50 (Trichophyton rubrum) is reported as > 200 µM.

In the case of `CCO[C@@]12CC(=O)/C(=C(/C)N)C(=O)[C@]1(C)c1c(O)c(C)c(O)c(C(C)=O)c1O2`, the IC50 [1] is reported as 50.2 µM and the MIC50 (Trichophyton rubrum) is reported as > 200 µM.

`CCO[C@@]12CC(O)=C(C(C)=O)C(=O)[C@]1(C)c1c(O)c(C)c(O)c(C(C)=O)c1O2` showed an MIC50 (Trichophyton rubrum) of 41 µM (≈ 16 µg/mL).

For `COC(=O)CCCN/C(C)=C1\C(=O)C=C2Oc3c(C(C)=O)c(O)c(C)c(O)c3[C@@]2(C)C1=O`, the MIC50 (Trichophyton rubrum) was > 200 µM.

For `CCOC(=O)CCCN/C(C)=C1\C(=O)C[C@@]2(OCC)Oc3c(C(C)=O)c(O)c(C)c(O)c3[C@@]2(C)C1=O`, the MIC50 (Trichophyton rubrum) was > 200 µM.

`CCO[C@@]12CC(O)=C(C(C)=O)C(=O)[C@]1(C)c1c(O)c(C(C)=O)c(O)c(C)c1O2` showed an IC50 [1] of 53.3 µM and an MIC50 (Trichophyton rubrum) of 41 µM (≈ 16 µg/mL).

With `CCOC(=O)CCCN/C(C)=C1\C(=O)C=C2Oc3c(C(C)=O)c(O)c(C)c(O)c3[C@@]2(C)C1=O` the MIC50 (Trichophyton rubrum) was > 200 µM.

In the case of `CC(=O)C1=C(O)C=C2Oc3c(C(C)=O)c(O)c(C)c(O)c3[C@@]2(C)C1=O` [(+)-USNIC ACID], the MIC50 (Trichophyton rubrum) is reported as > 200 µM.

In the case of `CN(Cc1cnc2nc(N)nc(N)c2n1)c1ccc(C(=O)N[C@@H](CCC(=O)O)C(=O)O)cc1` [METHOTREXATE], the IC50 [1] is reported as 15.8 µM.
